# From ChEMBL document CHEMBL1158347, “Substituted quinazolines, part 3. Synthesis, in vitro antitumor activity and molecular modeling study of certain 2-thieno-4(3H)-quinazolinone analogs” (2009)
# Tests used:
# Format in all cases: functional
# NSCLC = experiment: Growth inhibition of human NSCLC cells after 48 hrs
# Outline: (§1)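 NCI in vitro disease-oriented human tumor cell line screen. Compounds passing a one-dose primary assay (MCF-7, NCI-H460, SF-268; pass = growth of any line reduced to 32% or less) were tested on the 60-line panel over a 5-log dose range. Compounds were dissolved in DMSO, with under 1% DMSO in final dilutions, and tested in duplicate at 6×10^4 cells/ml. Cells were incubated at 37 °C in 5% CO2 for 48 h, then diluted 10-fold in saline and counted with a Coulter counter, with counts corrected for dilution. Controls held PBS/DMSO at identical dilutions. GI50 was reported per line and as subpanel/full-panel mean-graph midpoint.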
# HL-60(TB) = experiment: Growth inhibition of human HL-60(TB) cells after 48 hrs; conditions: HL-60, 48 h; for CC50: read-out: LC50 (the source's name)
# Outline: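 NCI 60-cell-line screen over a 5-log dose range. Compounds were dissolved in DMSO, final DMSO under 1%. Duplicate wells were seeded at 6×10^4 cells/ml, with PBS/DMSO vehicle controls at identical dilutions. Cells were incubated 48 h at 37 °C in humidified 5% CO2, diluted 10-fold in saline, and counted by Coulter counter with dilution correction. GI50 read-out.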
# UACC-257 = experiment: Growth inhibition of human UACC257 cells after 48 hrs; conditions: UACC-257, 48 h; outline: as §1
# RPMI-8226 = experiment: Growth inhibition of human RPMI8226 cells after 48 hrs; conditions: RPMI-8226, 48 h; for CC50: read-out: LC50 (the source's name); outline: as §1
# [1] = Growth inhibition of human renal cancer cells after 48 hrs; conditions: Cancer cell lines; outline: as §1
# T47D = experiment: Growth inhibition of human T47D cells after 48 hrs; outline: as §1
# [2] = Growth inhibition of human ovarian cancer cells after 48 hrs; conditions: Cancer cell lines; outline: as §1
# [3] = Growth inhibition of human CNS cancer cells after 48 hrs; conditions: Cancer cell lines; outline: as §1
# K562 = experiment: Growth inhibition of human K562 cells after 48 hrs; conditions: K562, 48 h; outline: as §1
# [4] = Growth inhibition of human prostate cancer cells after 48 hrs; conditions: Cancer cell lines; outline: as §1
# [5] = Growth inhibition of human leukemia cells after 48 hrs; conditions: Leukemia cell; outline: as §1
# [6] = Growth inhibition of human breast cancer cells after 48 hrs; conditions: Cancer cell lines; outline: as §1
# MCF7 = experiment: Growth inhibition of human MCF7 cells after 48 hrs; conditions: MCF7, 48 h; for CC50: read-out: LC50 (the source's name); outline: as §1
# [7] = Growth inhibition of human Colon cancer cells after 48 hrs; conditions: Cancer cell lines; outline: as §1
# SK-MEL-2 = experiment: Growth inhibition of human SK-MEL-2 cells after 48 hrs; conditions: SK-MEL-2, 48 h; outline: as §1
# SF-539 = experiment: Growth inhibition of human SF539 cells after 48 hrs; conditions: SF-539, 48 h; for CC50: read-out: LC50 (the source's name); outline: as §1
# [8] = Growth inhibition of human melanoma cells after 48 hrs; conditions: Melanoma cell; outline: as §1
# CCRF-CEM = experiment: Growth inhibition of human CCRF-CEM cells after 48 hrs; conditions: for CC50: read-out: LC50 (the source's name); outline: as §1
# [9] = read-out: LC50 (the source's name)
structure (smiles),measurement,setting,value
O=C(Nc1ccc(I)cc1C(=O)Nc1ccc(O)cc1)c1cccs1,GI50,NSCLC,13.5 µM
same,LC50 (concentration killing 50% of cells),NSCLC,74.6 µM
same,TGI,NSCLC,33.1 µM
same,GI50,HL-60(TB),8 µM
same,TGI,HL-60(TB),37 µM
same,CC50,HL-60(TB),> 100 µM
same,GI50,UACC-257,< 0.01 µM
same,LC50,UACC-257,> 100 µM
same,TGI,UACC-257,22 µM
same,GI50,RPMI-8226,3 µM
same,TGI,RPMI-8226,18 µM
same,CC50,RPMI-8226,57 µM
same,GI50,[1],13.2 µM
same,TGI,[1],29.3 µM
same,CC50,[1]; [9],64.1 µM
same,GI50,T47D,2 µM
same,LC50,T47D,50 µM
same,TGI,T47D,11 µM
same,GI50,[2],13.3 µM
same,LC50,[2],72.5 µM
same,TGI,[2],35.4 µM
same,GI50,[3],12.2 µM
same,TGI,[3],32.4 µM
same,CC50,[3]; [9],77.6 µM
same,GI50,K562,24 µM
same,LC50 (concentration killing 50% of cells),K562,> 100 µM
same,TGI,K562,> 100 µM
same,GI50,[4],8.7 µM
same,TGI,[4],21.1 µM
same,CC50,[4]; [9],45.8 µM
same,GI50,[5],11.5 µM
same,TGI,[5],60.6 µM
same,CC50,[5]; [9],91 µM
same,GI50,[6],11.9 µM
same,LC50,[6],79.4 µM
same,TGI,[6],36.8 µM
same,GI50,MCF7,12 µM
same,TGI,MCF7,33 µM
same,CC50,MCF7,94 µM
same,GI50,[7],15.2 µM
same,LC50,[7],74.6 µM
same,TGI,[7],34.5 µM
same,GI50,SK-MEL-2,16 µM
same,LC50,SK-MEL-2,57 µM
same,TGI,SK-MEL-2,30 µM
same,GI50,SF-539,< 0.01 µM
same,TGI,SF-539,15 µM
same,CC50,SF-539,62 µM
same,GI50,[8],11.1 µM
same,LC50 (lethal concentration 50%),[8],63.8 µM
same,TGI,[8],26.9 µM
O=C(Nn1c(-c2cccs2)nc2ccc(I)cc2c1=O)c1ccccc1,GI50,NSCLC,25.6 µM
same,TGI,NSCLC,75.3 µM
same,GI50,HL-60(TB),34 µM
same,TGI,HL-60(TB),> 100 µM
same,CC50,HL-60(TB),> 100 µM
same,GI50,UACC-257,< 0.01 µM
same,LC50,UACC-257,> 100 µM
same,TGI,UACC-257,31 µM
same,GI50,RPMI-8226,23 µM
same,TGI,RPMI-8226,58 µM
same,CC50,RPMI-8226,> 100 µM
same,GI50,[1],32.1 µM
same,TGI,[1],86.7 µM
same,GI50,T47D,11 µM
same,LC50,T47D,> 100 µM
same,TGI,T47D,38 µM
same,GI50,[2],27.4 µM
same,TGI,[2],74.4 µM
same,GI50,[3],27.4 µM
same,TGI,[3],85.8 µM
same,GI50,K562,44 µM
same,LC50 (concentration killing 50% of cells),K562,> 100 µM
same,TGI,K562,> 100 µM
same,GI50,[4],27.2 µM
same,TGI,[4],73.3 µM
same,GI50,[5],33.9 µM
same,TGI,[5],71.5 µM
same,GI50,[6],24.5 µM
same,TGI,[6],72.5 µM
same,GI50,CCRF-CEM,39 µM
same,TGI,CCRF-CEM,> 100 µM
same,CC50,CCRF-CEM,> 100 µM
same,GI50,MCF7,23 µM
same,TGI,MCF7,> 100 µM
same,CC50,MCF7,> 100 µM
same,GI50,[7],35.4 µM
same,TGI,[7],90 µM
same,GI50,SK-MEL-2,24 µM
same,LC50,SK-MEL-2,> 100 µM
same,TGI,SK-MEL-2,69 µM
same,GI50,SF-539,30 µM
same,TGI,SF-539,> 100 µM
same,CC50,SF-539,> 100 µM
same,GI50,[8],35.5 µM
same,TGI,[8],62.1 µM
O=c1c2cc(I)ccc2nc(-c2cccs2)n1Nc1ccccc1,GI50,NSCLC,8.6 µM
same,TGI,NSCLC,88 µM
same,GI50,HL-60(TB),0.4 µM
same,TGI,HL-60(TB),> 100 µM
same,CC50,HL-60(TB),> 100 µM
same,GI50,UACC-257,32 µM
same,TGI,UACC-257,> 100 µM
same,GI50,RPMI-8226,5 µM
same,TGI,RPMI-8226,> 100 µM
same,CC50,RPMI-8226,> 100 µM
same,GI50,[1],19.7 µM
same,TGI,[1],93.1 µM
same,GI50,[2],8.6 µM
same,TGI,[2],80.1 µM
same,GI50,[3],16.3 µM
same,TGI,[3],81.9 µM
same,GI50,K562,0.3 µM
same,TGI,K562,23 µM
same,GI50,[4],1.61 µM
same,TGI,[4],> 100 µM
same,GI50,[5],12.7 µM
same,TGI,[5],87.1 µM
same,GI50,[6],5.9 µM
same,TGI,[6],> 100 µM
same,GI50,CCRF-CEM,51 µM
same,TGI,CCRF-CEM,> 100 µM
same,CC50,CCRF-CEM,> 100 µM
same,GI50,MCF7,2 µM
same,TGI,MCF7,> 100 µM
same,CC50,MCF7,> 100 µM
same,GI50,[7],6.5 µM
same,TGI,[7],79.2 µM
same,GI50,SK-MEL-2,0.3 µM
same,TGI,SK-MEL-2,2 µM
same,GI50,SF-539,34 µM
same,TGI,SF-539,> 100 µM
same,CC50,SF-539,> 100 µM
same,GI50,[8],8.5 µM
same,TGI,[8],85.9 µM
O=c1c2cc(I)ccc2nc(-c2cccs2)n1NC(=S)Nc1ccccc1,GI50,NSCLC,24 µM
same,TGI,NSCLC,75.2 µM
same,GI50,HL-60(TB),1 µM
same,TGI,HL-60(TB),22 µM
same,CC50,HL-60(TB),> 100 µM
same,GI50,UACC-257,17 µM
same,LC50,UACC-257,> 100 µM
same,TGI,UACC-257,66 µM
same,GI50,RPMI-8226,19 µM
same,TGI,RPMI-8226,52 µM
same,CC50,RPMI-8226,> 100 µM
same,GI50,[1],32.5 µM
same,TGI,[1],84.8 µM
same,GI50,T47D,3 µM
same,LC50,T47D,> 100 µM
same,TGI,T47D,17 µM
same,GI50,[2],21.5 µM
same,TGI,[2],77.5 µM
same,GI50,[3],29.2 µM
same,TGI,[3],81.4 µM
same,GI50,K562,0.02 µM
same,LC50 (concentration killing 50% of cells),K562,75 µM
same,TGI,K562,10 µM
same,GI50,[4],25.8 µM
same,TGI,[4],76.2 µM
same,GI50,[5],11.5 µM
same,TGI,[5],38.5 µM
same,GI50,[6],19.4 µM
same,TGI,[6],60.3 µM
same,GI50,CCRF-CEM,21 µM
same,TGI,CCRF-CEM,61 µM
same,CC50,CCRF-CEM,> 100 µM
same,GI50,MCF7,29 µM
same,TGI,MCF7,88 µM
same,CC50,MCF7,> 100 µM
same,GI50,[7],29.5 µM
same,TGI,[7],84 µM
same,GI50,SF-539,34 µM
same,TGI,SF-539,> 100 µM
same,CC50,SF-539,> 100 µM
same,GI50,[8],23.1 µM
same,TGI,[8],62.8 µM
